Measurements as given in ChEMBL document CHEMBL5036309, “Orally Active Peptide Vector Allows Using Cannabis to Fight Pain While Avoiding Side Effects” (J Med Chem, 2021).
The source made the active and inactive calls. Square brackets hold non-standard residues; d marks the D form. Peptide text beside a SMILES is read from it.

Columns and labels:
[1] = test system: HEK293T; experiment: Inhibition of human c-YFP fused CB1R/n-YFP fused 5HT2A receptor heterodimer formation transfected in human HEK293T cells at 4 uM incubated for 4 hrs by BIFC assay; type: cell-based
Procedure, shortened: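 HEK-293T cells were cotransfected 48 h with 5HT2AR-cYFP and CB1R-nYFP (4 μg cDNA each, polyethylenimine), then treated with 4 μM peptide or vehicle for 4 h at 37 °C. Reconstituted YFP Venus was read on 20 μg protein at 530 nm emission with 400 nm excitation, minus the fluorescence of non-expressing cells. Mean ± SEM, n = 10–30.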

[2] = Drug internalization in mouse BEND3 cells by confocal microscopic analysis; type: ADME, cell-based
Procedure, shortened: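 bEnd.3 mouse brain endothelial cells were exposed to 5(6)-carboxyfluorescein-labeled peptides and counterstained with Hoechst 33342 and CellMask Deep Red membrane stain. Imaging used point-scanning confocal microscopy with a 63× oil objective, 405 nm excitation for the stains and 488 nm for the peptide.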

[3] = test system: Mus musculus; experiment: Protection against THP-induced amnesic effect in mouse assessed as reduction in memory impairment at 20 mg/kg, iv pretreated for 30 mins followed by THP addition; type: functional, organism-based
Procedure, shortened: (§1)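 V-maze novel object recognition. Day 1 was 9 min habituation. Day 2 was 9 min training with two identical objects. Peptide was given IV (20 mg/kg) or orally (5, 10, 20 mg/kg) right after training, then IP THC 3 mg/kg or vehicle 30 min later. The 9 min test came 24 h later with one object replaced. Discrimination index = (novel − familiar)/total exploration time; exploration meant the nose oriented within 2 cm of the object. Fisher LSD.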

[4] = test system: Mus musculus; experiment: Protection against THP-induced amnesic effect in mouse assessed as reduction in memory impairment at 5 to 20 mg/kg, po pretreated for 30 mins followed by THP addition; type: functional, organism-based; details: dose 5-20 mg/kg; procedure, shortened: as §1
[5] = test system: BEND3; experiment: Induction of BBB translocation in mouse BEND3 cells measured after 24 hrs by fluorescence analysis; type: functional, cell-based
Procedure, shortened: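 5(6)-Carboxyfluorescein-labeled peptides were applied to a transwell BBB model of bEnd.3 cells. Translocation (%) was measured as fluorescence in the basolateral chamber after 24 h, with a trans-BBB peptide as positive control. Barrier integrity was checked afterward by FD4 dextran permeability. Mean ± SEM, n = 3–6, independent cultures on different days.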

[6] = test system: Mus musculus; experiment: Analgesic activity in mouse assessed as pain response at 5 to 20 mg/kg, po pretreated with compound for 30 mins followed by THP addition and measured after 60 mins by hot plate test; type: functional, organism-based; details: dose 5-20 mg/kg, time 90.0 min
Procedure, shortened: (§2)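 Mice got peptide or vehicle IV (20 mg/kg) or orally by gavage (5, 10, 20 mg/kg) 30 min before IP THC 10 mg/kg (vehicle 5% ethanol, 5% Cremophor-EL, 90% saline). Latency to jump on a 52 ± 0.5 °C hot plate was read 60 min after THC, with a 240 s cutoff. Mean ± SEM, n = 10–12 (IV) or 5–8 (oral); Fisher LSD.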

[7] = test system: Mus musculus; experiment: Analgesic activity in mouse assessed as pain response at 20 mg/kg, iv pretreated with compound for 30 mins followed by THP addition and measured after 60 mins by hot plate test; type: functional, organism-based; details: time 90.0 min; procedure, shortened: as §2
[8] = test system: Mus musculus; experiment: Immunogenicity in CD1 mouse at 100 ug administered for 5 consecutive days and booster dose on day 15 measured upto 19 days by ELISA; type: ADME, organism-based; details: in vivo, 456 h, time <=19 day, dose 100 µg
Procedure, shortened: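 Female outbred Hsd:ICR (CD-1) mice (n = 10) got IV peptide 100 μg/dose in PBS + 2% DMSO on 5 consecutive days with a boost on day 15. Controls were KLH conjugate 30 μg (n = 5) and PBS (n = 5). Sera from days 0, 9 and 19 were tested by indirect ELISA on plates coated with peptide-BSA 1 μg/mL, using anti-IgG-HRP, TMB and A450. Titer (log10) = reciprocal of the last dilution above the day-0 serum signal + 2 SD.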

CC[C@@H](C)[C@@H](NC(=O)CNC(=O)[C@@H](C)NC(=O)[C@H](NC(=O)[C@@H](Cc1ccc(O)cc1)NC(=O)[C@@H](C)NC(=O)[C@@H](Cc1ccc(O)cc1)NC(=O)[C@@H](CCSC)NC(=O)[C@@H](Cc1ccc(O)cc1)NC(=O)[C@H](NC(=O)[C@@H](CC(C)C)NC(=O)[C@H](N)Cc1c[nH]c2ccccc12)[C@H](C)CC)C(C)C)C(=O)N[C@H](CC(C)C)C(=O)N[C@H](CCCCN)C(=O)N[C@H](CCCNC(=N)N)C(=O)N[C@H](Cc1c[nH]c2ccccc12)C(N)=O (H-[dW][dL][dI][dY][dM][dY][dA][dY][dV][dA]G[dI][dL][dK][dR][dW]-NH2)
inhibition [1]: Active
Drug uptake [2]: Active
Activity [3]: Active
Activity [4]: Active
Activity [5]: Active
Activity [6]: Active
Activity [7]: Active
Activity [8]: Non-Toxic
